This excerpt belongs to a sample that is enriched for hits.
CDK5 inh: CDK5/p35 (human) kinase inhibition; Recombinant CDK5/p35, ADP-Glo luminescence, 60 min; actives 0.01% (n = 330,000); inhibition, % at 10 µM;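 active = highest replicate inhibition of at least 50% and at least 75% of replicates reaching 50%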;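 note: plate controls were DMSO neutral control for no effect and GW8510 at 10 µM for full effect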
GSK3B inh: inhibitors of human GSK3beta kinase | P49841 | GST-GSK3beta kinase, ADP-Glo luminescence, 60 min; active compounds read low | activity score (negative = inhibition), % at 10 µM | actives 0.038% (n = 300,000) | AID 2097;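 active = more than half of replicate wells score below -50%, meaning over 50% inhibition versus plate controls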;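 note: 0% = median DMSO wells and -100% = median GW8510 positive control wells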
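Test system: GST-fused GSK3beta enzyme, cell-free | Quantity: 1.6 ng GST-GSK3beta enzyme per well | Reagent: 25 µM ATP with peptide substrate | Schedule: 60 min enzyme reaction, room temperature | Signal: Luminescent ADP-Glo measurement of ADP formed | Read-out basis: Score relative to plate controls | Control set: DMSO and 20 µM GW8510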
DYRK1A inh: blocks rat Dyrk1A kinase activity; ADP-Glo luminescence, NFATc1 peptide; AID 504441; actives 0.43% (n = 310,000); inhibition, % at 12.5 µM; Q63470; in the data active = inhibition above about 50%;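 note: plate controls were vehicle with enzyme for no effect and no enzyme for full effect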
GSK3 alpha inh: blocks human GSK-3 alpha kinase. P49840. ADP-Glo luminescence, 60 min. inhibition, % at 10 µM. actives 0.1% (n = 320,000);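 active = more than half of replicates show inhibition above 20%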;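 note: GST-tagged GSK-3 alpha with peptide substrate and 25 µM ATP; 0% = DMSO neutral wells and 100% = GW8510 positive control wells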
STK33 kinase inh: blocks human STK33 kinase activity. Q9BYT3. purified STK33, MBP phosphorylation, ADP-Glo luminescence. inhibition, % at 10 µM. actives 0.073% (n = 320,000). AID 2661;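 active = inhibition at or above 25%, using the most active replicate where run in duplicate; inactive = inhibition below 25%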
Target sequence (Q9BYT3 whole entry, looked up): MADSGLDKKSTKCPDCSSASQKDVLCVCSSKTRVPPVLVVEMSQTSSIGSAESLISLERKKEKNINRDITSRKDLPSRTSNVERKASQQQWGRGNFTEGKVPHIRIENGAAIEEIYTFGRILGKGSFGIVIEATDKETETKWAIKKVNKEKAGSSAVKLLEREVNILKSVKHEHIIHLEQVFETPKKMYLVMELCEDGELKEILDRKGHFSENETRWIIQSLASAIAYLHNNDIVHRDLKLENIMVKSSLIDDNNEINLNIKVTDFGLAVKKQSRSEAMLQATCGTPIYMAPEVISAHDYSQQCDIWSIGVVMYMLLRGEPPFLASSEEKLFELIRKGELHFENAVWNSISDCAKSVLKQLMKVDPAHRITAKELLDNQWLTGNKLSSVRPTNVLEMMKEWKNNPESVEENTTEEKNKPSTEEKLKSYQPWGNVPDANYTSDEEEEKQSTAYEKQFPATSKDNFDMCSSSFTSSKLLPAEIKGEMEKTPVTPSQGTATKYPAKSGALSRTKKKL
Dyrk1A artifact: ADP-Glo luciferase interference, Dyrk1A counter-screen | shares compounds with DYRK1A inh | ADP-Glo luciferase artifact assay, no Dyrk1A, luminescence | 1,300 tested, under 10 active | AID 588348 | AC50, µM (highest dose often 12 µM), for the others: at the highest dose activity change, negative = inhibition;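 active = fitted half-maximal dose AC50 no more than ten times the top valid tested dose, with luminescence dropping as dose rises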
An asterisk follows results filed as active; . = no result given.

SMILES | CDK5 inh | GSK3B inh | DYRK1A inh | GSK3 alpha inh | STK33 kinase inh | Dyrk1A artifact
O=S(=O)(NC1CC(NS(=O)(=O)OCC(Cl)(Cl)Cl)C2CCCCC12)OCC(Cl)(Cl)Cl (stereo not drawn) | 2 | 0 | -1 | 1 | 0 | .
Fc1ccccc1CSc1nnc(-c2ccccc2)o1 | -1 | -2 | 4 | 3 | 0 | .
COc1ccc2c(c1)CCc1sc(NC(=O)c3ccco3)nc1-2 | 2 | -7 | 68* | -1 | 2 | 7%
COc1ccc(-c2coc3cc(O)ccc3c2=O)cc1O | 2 | -12 | 57* | 10 | 5 | 9%
Oc1ccc(/C=N/Nc2ccc(C(F)(F)F)cn2)c(O)c1 | 67* | -23 | 61* | 1 | 2 | 9%
COc1ccc2nc(C)c3c(c2c1)OC(C(C)(Cl)Br)C3 (stereo not drawn) | -1 | 0 | 79* | 1 | 1 | 10%
CN(C)c1cccc(C(=O)NNC(=O)/C=C/c2cccs2)c1 | 0 | . | . | -1 | 1 | .
CC1(C)N=C(N)N=C(N)N1CCCCc1ccccc1 | 0 | . | 5 | . | . | .
Cc1cccc(NC(=O)CNC(=O)Cn2cc(C(F)(F)F)cc(Cl)c2=O)c1C | 1 | . | -2 | . | . | .
Cc1sc(NC(=O)c2ccco2)nc1-c1ccccc1 | 1 | 4 | 52* | -3 | 3 | 10%
Cc1ccc(-n2ncc3c2CCCC3NC(=O)CCCN2CCCCC2=O)cc1C (stereo not drawn) | -1 | 0 | -1 | 0 | -1 | .
Cc1cccc(OCC(=O)Nc2nc3ccc([N+](=O)[O-])cc3s2)c1 | -14 | -3 | 64* | -3 | 1 | 6%
O=c1[nH]c2ccccc2nc1Cc1ccc([N+](=O)[O-])cc1 | 0 | . | -2 | -2 | -3 | .
CC(C)(C)C(=O)Nc1nc(-c2ccc3c(c2)OCO3)cs1 | . | -2 | 17 | 2 | 1 | .
NC(=NCCc1ccccc1)NS(=O)(=O)c1ccccc1 | 1 | 4 | 2 | -2 | 0 | .
CN(C)CCCNC(=S)N(CCO)Cc1cc2cc3c(cc2[nH]c1=O)OCO3 | 2 | . | -3 | -1 | -2 | .
C=CCSc1nc(NC)c2sccc2n1 | 1 | 1 | 58* | 8 | 2 | 3%
COc1cc(/C=N/NC(=O)c2sc(N)c(C#N)c2C)cc(Br)c1O | 1 | -11 | 6 | 62* | 1 | .
O=C(O)COc1ccc(/C=C/c2nc3ccc([N+](=O)[O-])cc3s2)cc1 | 1 | 0 | 87* | -2 | 21 | 8%
C[C@]12c3[nH]c4ccccc4c3CCN1C(=O)C(CC(=O)NCCN1CCOCC1)C[C@@H]2C(=O)N1CCOCC1 (stereo partly drawn) | 1 | . | . | -1 | 0 | .
COc1ccc(C(=O)Nc2ccnc(-c3cccnc3)n2)cc1 | 3 | -13 | 31 | 1 | 0 | .
CCC(=O)Nc1nc(-c2ccc3c(c2)OCCO3)cs1 | -4 | 2 | 52* | -2 | 1 | 11%
CCc1nc(Nc2cccc(O)c2)c2oc3ccccc3c2n1 | -1 | -1 | 62* | 2 | 5 | 10%
COc1cccc(/C=N/n2c(C3CCCCC3)n[nH]c2=S)c1O | 2 | 0 | 53* | 24 | 2 | 11%
COc1ccc2c(c1)-c1nc(NC(=O)c3ccco3)sc1CC2 | -1 | 2 | 35 | -1 | 1 | .
SMILES | CDK5 inh | GSK3B inh | DYRK1A inh | GSK3 alpha inh | STK33 kinase inh | Dyrk1A artifact
O=C(COC(=O)CCc1ccc(S(=O)(=O)N2CCOCC2)cc1)Nc1ccc(Cl)cn1 | 3 | -18 | 6 | 20 | -3 | .
CC1CCCCC12NC(=O)N(CC(=O)Nc1sc3c(c1C(N)=O)CCC3)C2=O (stereo not drawn) | -2 | -3 | 1 | 58* | 0 | .
Cc1cc(/C=N/Nc2ccc([N+](=O)[O-])cn2)c(C)n1-c1ccccc1 | 0 | 4 | 6 | -2 | -1 | .
CN1/C(=C/C=C(/C#N)C(N)=O)C(C)(C)c2ccccc21 | 4 | -35 | 11 | 63* | 3 | .
CC1CCc2sc(NC(=O)c3ccc(N4C(=O)CCC4=O)cc3)c(C(N)=O)c2C1 (stereo not drawn) | 2 | -4 | 14 | 0 | 1 | .
Cc1ccc(-c2csc3ncnc(SCC(=O)O)c23)cc1 | 0 | 4 | 76* | 0 | 6 | 9%
O=C(NCCNC(=O)c1ccc(Cl)cc1Cl)c1ccco1 | 2 | 6 | -5 | 0 | -1 | .

Screens deposited in PubChem by Broad Institute.
